Where “and” joins values, the source holds several entries; their conditions need not be identical. Equal values may be shown once. Calls of active or inactive are those of the source.

For one data set, the species on record is Homo sapiens. Kind of data set: Inhibition of LPS-induced TNF-alpha formation in human whole blood. It is filed as functional, organism-based.
For data set [1], the target named is 3',5'-cyclic-AMP phosphodiesterase 4A (Homo sapiens, UniProt P27815). The data set can be described thus: Inhibition of human Phosphodiesterase 4A isoform using construct representing the common region of spliced variants expressed as GST-fusion proteins in Sf9 cells.
Sequence of 3',5'-cyclic-AMP phosphodiesterase 4A (P27815 whole entry, looked up, stated change not applied, the tested form may be a part, canonical isoform): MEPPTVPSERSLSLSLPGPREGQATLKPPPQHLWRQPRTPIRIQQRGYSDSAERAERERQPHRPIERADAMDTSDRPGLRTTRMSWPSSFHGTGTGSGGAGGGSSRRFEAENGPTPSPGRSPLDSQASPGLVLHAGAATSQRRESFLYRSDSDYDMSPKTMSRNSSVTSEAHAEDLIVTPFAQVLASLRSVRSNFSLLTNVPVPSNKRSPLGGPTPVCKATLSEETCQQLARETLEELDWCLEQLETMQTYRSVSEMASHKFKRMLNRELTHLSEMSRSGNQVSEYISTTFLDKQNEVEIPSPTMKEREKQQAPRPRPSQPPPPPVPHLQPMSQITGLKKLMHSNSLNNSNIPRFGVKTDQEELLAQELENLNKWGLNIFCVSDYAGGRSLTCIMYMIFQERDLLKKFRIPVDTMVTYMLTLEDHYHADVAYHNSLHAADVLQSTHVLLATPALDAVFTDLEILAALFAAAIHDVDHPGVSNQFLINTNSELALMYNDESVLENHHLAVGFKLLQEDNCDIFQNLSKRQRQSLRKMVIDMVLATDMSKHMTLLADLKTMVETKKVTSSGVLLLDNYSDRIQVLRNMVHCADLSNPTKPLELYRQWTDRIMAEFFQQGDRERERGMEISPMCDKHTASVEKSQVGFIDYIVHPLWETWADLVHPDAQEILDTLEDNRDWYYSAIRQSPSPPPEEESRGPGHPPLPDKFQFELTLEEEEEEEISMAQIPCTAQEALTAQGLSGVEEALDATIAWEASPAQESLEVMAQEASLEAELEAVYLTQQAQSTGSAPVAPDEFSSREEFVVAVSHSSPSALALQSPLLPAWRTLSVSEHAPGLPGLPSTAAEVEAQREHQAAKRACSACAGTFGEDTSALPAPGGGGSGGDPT
A further data set deals with Mustela putorius furo. Kind of data set: Emetic effect in ferrets to maximum 30 mg/kg oral dose. It is filed as functional, organism-based. Details: dose 30 mg/kg. The essentials:
(§1)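 Ferrets dosed orally at 30 mg/kg; emesis monitored, with plasma Cmax recorded.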

Data set [2] can be described thus: Half-life in Squirrel monkey. It is filed as ADME. Conditions: in vivo.
Data set [3] can be described thus: Half-life in Dog. It is filed as ADME, organism-based, Canis lupus familiaris. Conditions: in vivo.
The nature of data set [4]: Bioavailability upon oral administration of compound. It is filed as ADME, organism-based. Conditions: rat, in vivo. A digest of the protocol:
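Rat, oral dosing at 3 mg/kg in 60% PEG200; bioavailability determined, with plasma level also sampled at 6 h.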

A short description of data set [5]: Half-life in rat. Conditions: in vivo. It is filed as ADME, organism-based.
Data set [6] in a line: Cmax in ferrets after 30mg/kg oral dose. It is filed as ADME, organism-based, Mustela putorius furo. Set-up: dose 30 mg/kg, route oral. Conditions: ferret, in vivo. A digest of the protocol:
as §1

For data set [7], the system named is Cavia porcellus. Kind of data set: Inhibition of the ovalbumin-induced bronchoconstriction in conscious guinea pigs after 0.5 hr pretreatment with 1 mg/kg administered intraperitoneally. Conditions: route intraperitoneal. It is filed as functional.
The nature of data set [8]: (§2) Inhibition of ascaris-induced bronchoconstriction in Anaesthetized squirrel monkey after treatment with 3 mg/kg peroral dose. It is filed as functional. Conditions: route oral.
The nature of data set [9]: (§3) Inhibition of ascaris-induced bronchoconstriction in Anaesthetized squirrel monkey after treatment with 0.5 mg/kg peroral dose. It is filed as functional. Conditions: route oral.
Data set [10] is described as follows: (§4) Inhibition of ascaris-induced bronchoconstriction in Anaesthetized squirrel monkey after treatment with 1 mg/kg peroral dose. It is filed as functional. Conditions: route oral.
Data set [11] in a line: as §3. It is filed as functional. Conditions: route oral. This is another data set of the same source.
Data set [12] in a line: as §4. It is filed as functional. Conditions: route oral. This is another data set of the same source.
A short description of data set [13]: as §2. It is filed as functional. Conditions: route oral. The source holds these as a separate data set.
For data set [14], the system named is Ovis aries. Kind of data set: Inhibition of ascaris-induced bronchoconstriction in sheep after late treatment with 2 mg/kg intravenous dose.
The test system of data set [15] is Ovis aries. The data set can be described thus: Inhibition of ascaris-induced bronchoconstriction in sheep after early treatment with 2 mg/kg intravenous dose.
For data set [16], the system named is Cavia porcellus. The data set can be described thus: Inhibition of the ovalbumin-induced bronchoconstriction in conscious guinea pigs after 4 hr pretreatment with 1 mg/kg administered intraperitoneally. Conditions: route intraperitoneal. It is filed as functional.
Data set [17] deals with Ovis aries. The data set can be described thus: Inhibition of ascaris-induced bronchoconstriction in sheep after early treatment with 2 mg/kg intravenous dose. It is filed as functional. The essentials:
(§5)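 Sheep, ascaris-induced bronchoconstriction; 2 mg/kg given iv 2 h before challenge; percent inhibition of early and late responses.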

For data set [18], the system named is Ovis aries. The data set can be described thus: Inhibition of ascaris-induced bronchoconstriction in sheep after late treatment with 2 mg/kg intravenous dose. It is filed as functional. The essentials:
as §5

As usually defined, the IC50 is the midpoint of a concentration-inhibition curve. Regarding `CC(O)c1c[n+]([O-])ccc1CC(c1ccc(C(O)(C(F)(F)F)C(F)(F)F)cc1)c1ccc(OC(F)F)c(OC(F)F)c1` (stereo unspecified), the IC50 was found to be 13000 nM in the data set filed under Homo sapiens (Homo sapiens, Blood) and 42 nM in [1].
Take `Cc1cc(C(Cc2cc[n+]([O-])cc2)c2ccc(OC(F)F)c(OC(F)F)c2)ccc1C(O)(C(F)(F)F)C(F)(F)F` (stereo unspecified): the IC50 turned out to be 1000 nM in the data set filed under Homo sapiens (Homo sapiens, Blood) and 4.4 nM in [1].
Regarding `Cc1c[n+]([O-])cc(C)c1CC(c1ccc(C(O)(C(F)(F)F)C(F)(F)F)cc1)c1ccc(OC(F)F)c(OC(F)F)c1` (stereo unspecified), the concentration for half-maximal inhibition (IC50) came out at 5800 nM in the data set listed under Homo sapiens (Homo sapiens, Blood) and 57 nM in data set [1].
`Cc1c[n+]([O-])ccc1CC(c1ccc(C(O)(C(F)(F)F)C(F)(F)F)cc1)c1ccc(OC(F)F)c(OC(F)F)c1` (single isomer, unassigned; enantiomer 2): the half-inhibitory concentration (IC50) in the data set listed under Homo sapiens was found to be 3700 nM; in [1] it was 23 nM.
For `CC(=O)c1c[n+]([O-])ccc1CC(c1ccc(C(O)(C(F)(F)F)C(F)(F)F)cc1)c1ccc(OC(F)F)c(OC(F)F)c1` (stereo unspecified), the IC50 was found to be 2900 nM in the data set filed under Homo sapiens (Homo sapiens, Blood) and 2.7 nM in [1].
As for `COc1ccc([C@]2(C#N)CC[C@@H](C(=O)O)CC2)cc1OC1CCCC1` [CILOMILAST], it took 18000 nM to reach half-maximal inhibition in the data set filed under Homo sapiens (Homo sapiens, Blood) (IC50).
`[O-][n+]1ccc(CC(c2ccc(C(O)(C(F)(F)F)C(F)(F)F)cc2)c2ccc(OC(F)F)c(OC(F)F)c2)c(CO)c1` (stereo unspecified): the IC50 in the data set listed under Homo sapiens (Homo sapiens, Blood) stood at 7900 nM; in data set [1], 38 nM.
`Cc1c[n+]([O-])ccc1CC(c1ccc(C(O)(C(F)(F)F)C(F)(F)F)cc1)c1ccc(OC(F)F)c(OC(F)F)c1` (racemic): the results for the IC50 (in the data set filed under Homo sapiens; in data set [1]) were 400 nM and 2.1 nM, respectively.
Take `Cc1cc(C(O)(C(F)(F)F)C(F)(F)F)ccc1C(Cc1cc[n+]([O-])cc1)c1ccc(OC(F)F)c(OC(F)F)c1` (stereo unspecified): the IC50 in the data set listed under Homo sapiens (Homo sapiens, Blood) was 7800 nM; in data set [1] it was 32 nM.
The matching figures for `CCc1c[n+]([O-])ccc1CC(c1ccc(C(O)(C(F)(F)F)C(F)(F)F)cc1)c1ccc(OC(F)F)c(OC(F)F)c1` (stereo unspecified): 3900 nM and 27 nM.
With `CC(c1cc[n+]([O-])cc1)C(c1ccc(C(O)(C(F)(F)F)C(F)(F)F)cc1)c1ccc(OC(F)F)c(OC(F)F)c1` (single isomer, unassigned; diastereomer 2), the half-inhibitory concentration (IC50) in the data set filed under Homo sapiens came to 7800 nM; in [1], 39 nM.
The matching figures for `CC(c1cc[n+]([O-])cc1)C(c1ccc(C(O)(C(F)(F)F)C(F)(F)F)cc1)c1ccc(OC(F)F)c(OC(F)F)c1` (single isomer, unassigned; diastereomer 1): 23000 nM and 39 nM.
For `Cc1c[n+]([O-])ccc1CC(c1ccc(C(O)(C(F)(F)F)C(F)(F)F)cc1)c1ccc(OC(F)F)c(OC(F)F)c1` (stereo in doubt) [listing 1 of 2 here], the Emesis entry with Mustela putorius furo is “inactive”.
What is called half-life is the time needed for the level to fall by half in the phase considered. In general, bioavailability refers to the share of a dose that reaches the circulation, judged against a reference dose that is usually intravenous. As usually defined, the Cmax is the maximum level reached in the sampled fluid or tissue. As for `Cc1c[n+]([O-])ccc1CC(c1ccc(C(O)(C(F)(F)F)C(F)(F)F)cc1)c1ccc(OC(F)F)c(OC(F)F)c1` (stereo in doubt) [listing 2 of 2 here], the half-life was 36 h in data set [2], 19 h in data set [3] and 10 h in [5]. The compound also came in with a bioavailability in data set [4] of 60%. In data set [6], this compound returned a maximum concentration (Cmax) of 10 µM. The Efficacy in the data set on Cavia porcellus [7] is recorded as 82%; in data set [8], 59%; in data set [9], 26%; in [10], 33%; in data set [11], 38%; in data set [12] it was 63%. The Efficacy is recorded as 100% in data set [13], 90% in the data set with Ovis aries [14] and 62% in the data set with Ovis aries [15]. For the same compound, the concentration for half-maximal inhibition (IC50) in the data set listed under Homo sapiens was 300 nM; in data set [1], 1.3 nM and 4.2 nM.
Consider `COc1ccc([C@H](Cc2ccncc2)c2ccccc2)cc1OC1CCCC1` [CDP840], for which the IC50 in the data set filed under Homo sapiens (Homo sapiens, Blood) was found to be 15000 nM; in data set [1] it was 4.2 nM.
The matching figures for `Cc1cc(CC(c2ccc(C(O)(C(F)(F)F)C(F)(F)F)cc2)c2ccc(OC(F)F)c(OC(F)F)c2)cc[n+]1[O-]` (stereo unspecified): 300 nM and 18 nM.
In the case of `[O-][n+]1ccc(CC(c2ccc(C(O)(C(F)(F)F)C(F)(F)F)cc2)c2ccc(OC(F)F)c(OC(F)F)c2)cc1` (stereo unspecified), the half-life in data set [2], in [3] and in data set [5] was above 48 h each time. In the data set with Mustela putorius furo, the Emesis entry is “inactive”. Moreover, in data set [6], the Cmax worked out at 14 µM. Also, the Efficacy was found to be 0% in the data set with Cavia porcellus [7]; 58% with Cavia porcellus [16]; 85% with Ovis aries [17]; 95% in the data set with Ovis aries [18]; 96% in data set [8]. Besides, the IC50 in the data set filed under Homo sapiens (Homo sapiens, Blood) was determined as 700 nM; in [1], 4.2 nM.

The values are drawn from ChEMBL document CHEMBL1134922, “Substituted 4-(2,2-diphenylethyl)pyridine-N-oxides as phosphodiesterase-4 inhibitors: SAR study directed toward the improvement of pharmacokinetic parameters” (Bioorg Med Chem Lett, 2002).
